Rows were chosen to be rich in hits. Some 3.1% of all compounds tested hit in one or more screens of this group.
hERG protect = shields human hERG channel from block by proarrhythmic agents | Q12809 | activation (rescue from dofetilide block), less the hit threshold, % at 10 µM | CHO-hERG, FluxOR thallium flux, dofetilide IC70 present | AID 1511 | 0.51% of 310,000 active;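 active = activation above the mean of controls blocked by dofetilide plus 5 SD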;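 also: thallium influx through hERG after potassium depolarization seen as dye fluorescence rise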
KCNQ1 block = blocks the human KCNQ1 potassium channel | CHO-K1 KCNQ1, FluxOR thallium flux fluorescence; hits give high values | 1.3% of 310,000 active | B-score at 10 µM | P51787;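 active = compounds whose thallium flux B-score, printed positive for inhibition, exceeds three library SD while starting fluorescence stays within three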;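 also: channel opened by potassium depolarization with thallium stimulus after 20 min compound exposure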
KCNQ1 pot = potentiators or activators of human KCNQ1 potassium channel; P51787; CHO-K1 KCNQ1, thallium flux FluxOR fluorescence; hits give high values; B-score at 10 µM; 0.35% of 310,000 active; AID 2648;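 active = fluorescence ratio B-score, a plate-corrected score, at least three library SD, with initial intensity B-score within 5 SD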
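Assay system: stable KCNQ1 CHO-K1 line; medium: assay buffer, equal DMSO in all wells; timing: 90 min dye loading and 20 min compound exposure, both at room temperature; technique: kinetic FluxOR thallium fluorescence, 10-s 1-Hz baseline, 110-s post-stimulus read; read-out basis: B score of baseline-normalized fluorescence ratio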
KCNK3 inh = human KCNK3 channel inhibition, primary screen; CHO-KCNK3 thallium flux, FluxOR fluorescence; hits give low values; B-score at 10 µM; 0.84% of 340,000 active;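 active = B-score under library mean minus 4 SD, starting fluorescence ratio at most library mean plus 5 SD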;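 also: more negative B-score means stronger inhibition of thallium flux through KCNK3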
Target sequence (O14649 whole entry, looked up): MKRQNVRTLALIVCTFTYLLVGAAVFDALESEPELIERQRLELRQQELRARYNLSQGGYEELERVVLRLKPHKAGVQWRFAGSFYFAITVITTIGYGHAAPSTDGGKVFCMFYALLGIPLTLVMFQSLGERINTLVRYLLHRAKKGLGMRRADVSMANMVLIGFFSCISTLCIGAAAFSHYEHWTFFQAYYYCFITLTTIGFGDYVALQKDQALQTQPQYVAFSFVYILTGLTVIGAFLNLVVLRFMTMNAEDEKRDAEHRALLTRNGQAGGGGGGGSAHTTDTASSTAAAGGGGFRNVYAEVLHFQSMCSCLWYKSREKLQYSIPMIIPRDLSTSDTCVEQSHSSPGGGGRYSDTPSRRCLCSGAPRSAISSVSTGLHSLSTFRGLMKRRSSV
KCNK9 block = human KCNK9 channel inhibition | AID 488922 | B-score at 10 µM | Q9NPC2 | 1.2% of 310,000 active | HEK293 KCNK9, FluxOR thallium flux fluorescence; hits give low values;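 active = ratio B-score over 3 SD below the library mean, with starting fluorescence within 5 SD of its mean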;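 also: negative B-score means less thallium flux so channel inhibition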
KCNK3 inh conf = human KCNK3 channel inhibition, confirmation assay | shares compounds with KCNK3 inh | CHO-KCNK3 thallium flux, FluxOR fluorescence; 0% buffer, 100% carvedilol maximal block | ratio percent of control, % at 10 µM | 99% of 2,400 active | AID 651638;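 active = ratio percent of control, averaged over triplicates, above buffer control mean plus 5 SD, cut at about 64% in these data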;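 also: ratio is the fluorescence rise from min to max over baseline after thallium stimulus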
KCNK3 noninduced = KCNK3 inhibitor counter-screen hit in non-induced cells | shares compounds with KCNK3 inh | thallium flux ratio (lower = more inhibition) at 10 µM | 40% of 2,400 active | non-induced KCNK3 parental cells, FluxOR thallium flux; hits give low values | AID 651747;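 active = thallium flux ratio, averaged over three wells, more than 5 SD below the buffer control mean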;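 also: host cells are CHO cells without KCNK3 induction; ratio is peak minus trough fluorescence over baseline then normalized to buffer controls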
An asterisk follows results filed as active; i = inactive; / = no result shown.

SMILES	hERG protect	KCNQ1 block	KCNQ1 pot	KCNK3 inh	KCNK9 block	KCNK3 inh conf	KCNK3 noninduced
COc1cccc(-c2nn(-c3ccc(C)cc3)cc2C(=O)N2CCc3cc(OC)c(OC)cc3C2)c1	-23	i	i	-9.8*	i	104*	0.14*
c1ccc(CN2CCN(c3nc4ccccc4c4ccccc34)CC2)cc1	-11	i	i	-11*	i	98*	i
Cc1cc(NC(=O)c2cc3cccc([N+](=O)[O-])c3[nH]2)ccc1F	-8	11*	i	-13*	i	126*	0.14*
COc1ccc(OC)c(S(=O)(=O)n2cnc3cc(C)c(C)cc32)c1	-5	i	i	-11*	i	99*	i
Cc1cc(C)c(C#N)c(SCC(=O)c2ccc(Cl)cc2Cl)n1	-3	i	i	-10*	i	108*	0.15*
CC(=O)Nc1ccc(NC(=O)C(C)OC(=O)c2ccc(C)s2)cc1 (centres undefined)	-8	i	i	i	i	/	/
COC(=O)N/N=C/c1cc(N=Nc2ccccc2)ccc1O	-22	i	i	-11*	-7.2*	109*	0.15*
COCCn1c(SCc2cccc(F)c2)nc2cc(C(=O)OC)ccc2c1=O	-4	i	i	-9*	i	107*	i
Cc1ccc(C2CC(c3cccs3)=NN2S(=O)(=O)c2ccc(C)cc2)cc1 (centres undefined)	-8	i	i	i	i	/	/
C=CCNS(=O)(=O)NC(=O)C1=C(N2CCCC2)COC1=O	/	/	/	i	/	/	/
CC(C)(C)OC(=O)C[C@@H]1C/C=C\C[C@@H](CC(=O)N[C@H](CO)Cc2ccccc2)C(=O)NC[C@H](c2ccccc2)OC1=O	/	/	/	i	/	/	/
CC1(C)CNC(=O)c2sc(NC(=O)c3ccccc3Cl)nc2C1	-10	i	i	i	i	/	/
CCN(CC(=O)Nc1c(C(=O)OC)[nH]c2ccc(Cl)cc12)c1ccc2c(c1)OCO2	-7	i	i	-9.2*	-7.2*	105*	0.15*
O=C(c1ccc2c(c1)N(Cc1ccccc1)CCS2)N1CCCCC1	-14	i	i	-9.9*	i	124*	0.13*
Cc1nn(-c2ccccc2)c2ncc(C(=O)c3cc(Cl)ccc3O)cc12	-7	i	i	i	i	/	/
CCOC(=O)/C(=C\c1ccc(N2CCC(c3ccccc3)=N2)cc1)C(C)=O	/	/	/	-12*	/	0	i
O=C(NC1CCN(Cc2ccccc2)CC1)c1ccccc1OCc1ccccc1	-9	i	i	-10*	i	99*	i
C=CCN1C(=O)/C(=C2/Sc3ccccc3N2CC)SC1=S	1	i	i	i	i	/	/
COc1ccc2nc(Nc3nc(CSc4nnnn4-c4ccccc4)cc(=O)[nH]3)nc(C)c2c1	-17	i	i	i	i	/	/
COc1ccc(Cn2c(/C=C/c3ccccc3)nc3ccccc32)cc1	-8	i	i	-9.5*	-6.8*	101*	0.15*
O=C(NCC1CCCO1)c1sc(=S)n2c1[nH]c(=O)c1ccc(C(=O)N3CCCCC3)cc12 (centres undefined)	-21	i	i	i	i	/	/
CCOC(=O)/C(N=Nc1c(C)n(C)n(-c2ccccc2)c1=O)=C(/O)c1ccccc1	-4	i	i	-8.9*	i	109*	i
Cc1ccc(-c2cc(C(=O)N/N=C/c3c(C)nn(-c4ccccc4)c3C)n[nH]2)s1	-15	i	i	-9.1*	i	130*	0.13*
COc1ccc(NC(=S)N(CCN2CCCCC2)Cc2ccco2)cc1	-21	i	i	i	i	/	/
CCOC(=O)c1cnc2ccc(C)cc2c1NCCN1CCOCC1	-2	i	i	-8.8*	i	100*	i
Cc1cc(C)c(S(=O)(=O)N2CCN(S(=O)(=O)N3CCOCC3)CC2)c(C)c1	-4	i	i	-13*	i	52*	i
COc1ccc(C(=O)N2CCCCCC2)cc1OC1CCN(C(C)=O)CC1	-12	i	i	i	i	/	/
